# Active and inactive are the calls of the source.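 The calls were made as follows, unless noted: active = inhibition above 20% together with a positive visual image hit; inconclusive = visual image hit but inhibition not above 20%; inactive = no visual image hit.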
# Key:
# [1] = inhibitors of TNFa-induced NFkB p65 translocation, primary screen, imaging, HUVEC, MLSMR starter and 10KST1 sets (AID 438); conditions: HUVEC TNFa-induced p65 nuclear translocation; cell count: measured here: nuclei count (cytotoxicity indicator), at 2.08 µM; inhibition: at 2 µM, stronger effect = higher value, 0% TNFa-plus-vehicle, 100% no-TNFa wells;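 also: compound added about 3h40 before a 20 min TNFalpha stimulation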;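 as to inhibition: signal is the nuclear over cytoplasmic p65 intensity ratio per well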
# [2] = inhibitors of E-selectin induction by TNFa, primary screen, imaging, HUVEC, immunofluorescence, MLSMR starter and 10KST1 sets (AID 487;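 active = visually confirmed hit in the image check and inhibition above 20%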;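 as to inhibition: signal is fraction of cell area covered by stained E-selectin grains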;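 as to nuclei count: 100% = median nuclei count of all wells on the same plate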); conditions: HUVEC TNFalpha-induced E-selectin immunofluorescence imaging, at 2 µM; inhibition: stronger effect = higher value; nuclei count: measured here: cell number, toxicity
# [3] = DUSP6 inhibitors restoring Erk phosphorylation by chemical complementation, primary imaging in DUSP6-transfected HeLa (AID 609;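 active = compounds giving at least 50% inhibition in the cell-based MKP-3 phosphatase rescue imaging test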;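 as to inhibition: phospho-Erk level distribution per well compared with pooled transfected vehicle control wells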); conditions: HeLa MKP-3 transfected, phospho-Erk imaging KS statistic, at 10 µM, cells stimulated with TPA for 15 min
# [4] = biological target: Dual specificity protein phosphatase 6 (Homo sapiens) (UniProt Q16828); test: as above; conditions: HeLa MKP-3 transfected, phospho-Erk imaging KS statistic; at 10 µM; stronger effect = higher value; cells stimulated with TPA for 15 min
# Chain of Dual specificity protein phosphatase 6 (Homo sapiens) (Q16828 whole entry, looked up): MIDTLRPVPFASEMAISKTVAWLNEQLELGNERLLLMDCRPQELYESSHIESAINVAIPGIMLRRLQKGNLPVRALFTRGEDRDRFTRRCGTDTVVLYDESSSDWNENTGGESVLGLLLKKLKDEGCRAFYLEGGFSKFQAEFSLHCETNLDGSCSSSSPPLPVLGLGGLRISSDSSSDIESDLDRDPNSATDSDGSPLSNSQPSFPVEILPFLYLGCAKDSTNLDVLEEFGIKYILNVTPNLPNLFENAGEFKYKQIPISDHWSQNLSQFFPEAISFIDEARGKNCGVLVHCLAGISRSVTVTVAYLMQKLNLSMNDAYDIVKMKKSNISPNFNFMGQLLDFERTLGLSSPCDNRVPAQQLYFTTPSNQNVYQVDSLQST
# [5] = biological target: Voltage-gated potassium channel subunit beta-2 (Rattus norvegicus) (UniProt P62483); test: KvBeta enzyme negative modulators, primary screen, biochemical, NADPH fluorescence (AID 622;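 active = fluorescence slope higher than the sample average by over 3 SD, cut at about -0.22 in these data, passing the limit was not always enough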;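 also: slope of raw intensity against log time taken from 70 to 1610 s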); conditions: recombinant KvBeta, 4-cyanobenzaldehyde reduction, at 10 µM, stronger effect = higher value
# Chain of Voltage-gated potassium channel subunit beta-2 (Rattus norvegicus) (P62483 whole entry, looked up): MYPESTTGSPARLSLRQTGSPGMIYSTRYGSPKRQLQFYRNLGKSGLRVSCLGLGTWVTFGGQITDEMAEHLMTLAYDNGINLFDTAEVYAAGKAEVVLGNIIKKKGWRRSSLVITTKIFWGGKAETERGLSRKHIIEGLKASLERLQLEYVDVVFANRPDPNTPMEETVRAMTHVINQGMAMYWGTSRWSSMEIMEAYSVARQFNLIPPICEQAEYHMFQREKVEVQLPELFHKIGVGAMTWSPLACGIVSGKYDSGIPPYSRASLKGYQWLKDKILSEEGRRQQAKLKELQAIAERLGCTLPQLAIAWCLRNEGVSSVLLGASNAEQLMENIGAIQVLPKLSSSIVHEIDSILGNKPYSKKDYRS
# [6] = biological target: Voltage-gated potassium channel subunit beta-2 (Rattus norvegicus) (UniProt P62483); test: KvBeta positive modulators, primary screen, biochemical, NADPH fluorescence (AID 623;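 active = NADPH fluorescence slope more negative than the mean of all samples by about 3 SD, 99.7% confidence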;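 also: fluorescence intensity change per second fitted from 20 to 320 s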); conditions: Recombinant KvBeta, NADPH fluorescence decrease slope, 10 min; at 10 µM; stronger effect = lower value
# [7] = biological target: Alpha-2C adrenergic receptor (Homo sapiens) (UniProt P18825); test: modulators of alpha2C/GIRK thallium flux, primary screen, cell-based, HEK293 alpha2C/GIRK1/2 (AID 624;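 active = fluorescence slope after compound addition differing from the mean of all screened samples at 99.7% confidence, in either direction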;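 also: slope of fluorescence ratio to pre-addition baseline per second over 15 to 24 s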); conditions: thallium flux BTC fluorescence, at 10 µM, actives lie on both sides
# Chain of Alpha-2C adrenergic receptor (Homo sapiens) (P18825 whole entry, looked up): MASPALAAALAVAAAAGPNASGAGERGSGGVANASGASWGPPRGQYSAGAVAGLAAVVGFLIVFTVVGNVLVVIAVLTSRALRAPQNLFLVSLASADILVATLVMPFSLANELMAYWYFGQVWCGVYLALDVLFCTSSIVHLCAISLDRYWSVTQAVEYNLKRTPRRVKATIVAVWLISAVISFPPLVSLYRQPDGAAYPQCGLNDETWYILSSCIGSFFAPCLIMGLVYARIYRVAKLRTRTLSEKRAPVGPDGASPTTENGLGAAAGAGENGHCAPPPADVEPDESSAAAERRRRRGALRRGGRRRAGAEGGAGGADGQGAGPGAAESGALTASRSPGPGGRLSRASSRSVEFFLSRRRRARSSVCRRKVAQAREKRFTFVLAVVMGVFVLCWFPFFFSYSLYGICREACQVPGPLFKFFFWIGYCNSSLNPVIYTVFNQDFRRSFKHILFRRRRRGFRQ
# [8] = inhibitors of larval lipid processing in zebrafish, primary screen, whole organism, PED6 fluorescence, gall bladder and intestine (AID 686;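 active = a full or partial loss of lipid-probe fluorescence in the fish gall bladder, intestine or both, judged by eye; inactive = no fluorescence loss, or compound toxic to the fish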;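 also: larvae 5 to 7 days old with five fish per well; signal comes from phospholipase A2 cleavage of quenched PED6 carried via bile; overnight exposure to compound and PED6 before scoring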); conditions: Zebrafish larvae PED6 lipid processing, fluorescence scoring; screened at 20 µM (by protocol)
# How it was run: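 Test system – live zebrafish larvae aged 5-7 days, whole organism · Buffer or medium – E3 fish medium · Reagent – quenched phospholipase substrate PED6, 100 nM final, ingested by larvae · Doses – 20 µM single dose · Incubation – overnight compound and PED6 incubation · Technique – visual fluorescence microscopy scoring of gall bladder, gut · Read-out basis – visual per-well fluorescence inhibition score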
# [9] = inhibitors of Chlamydomonas gravitaxis, primary screen, whole organism, Chlamydomonas reinhardtii, WT vs cilia-less mutant, absorbance, 96-well (AID 463189;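 active = inhibition at or above 50% relative to wild type and mutant plate controls; inactive = inhibition below 50%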;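 also: 0% = wild type cc124 cells in DMSO and 100% = ciliumless bld1 mutant cells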); conditions: OD600 absorbance, 2 days, at 10 µM, stronger effect = higher value
# [10] = measured here: cell density z-score
# [11] = measured here: nuclear c-Myc green intensity z-score
# [12] = measured here: nuclear pErk red intensity z-score, stronger effect = higher value
SMILES,cell count [1],inhibition [1],inhibition [2],nuclei count [2],"z-score [3, 10]","z-score [3, 11]","z-score [3, 12]",inhibition [4],fluorescence slope [5],NADPH fluorescence slope [6],slope [7],outcome [8],inhibition [9]
CN1CCC2(CC1)C1CN(C)CC=C1C(C#N)=C(N)C2(C#N)C#N (stereo not drawn),542,-8.9% (inactive),-165% (inactive),198%,-1.09,0.771,1.17,2.46% (inactive),-0.349 (inactive),-8.7e-06 (inactive),0.0029 (inactive),inactive,11.5% (inactive)
CCOC(=O)c1sc2c(c1C)c(=O)c(C(=O)OCC)cn2CC,584,-4.2% (inactive),-79% (inactive),156%,-0.851,-0.225,0.403,7.01% (inactive),-0.376 (inactive),4.1e-06 (inactive),0.00559 (inactive),inactive,-0.239% (inactive)
COc1ccc(C2C(C#N)=C(N)SC(N)=C2C#N)cc1OC,280,-16.8% (inactive),-21.6% (inactive),85.8%,0.114,1.01,-1.06,-10.5% (inactive),-0.401 (inactive),-5.5e-05 (inactive),0.00592 (inactive),inactive,-3.02% (inactive)
NC(=O)CSc1nc(N)c2c3c(sc2n1)CCCCC3,620,-15.9% (inactive),47.7% (inactive),164%,-1.12,-0.0373,0.273,-2.29% (inactive),-0.362 (inactive),-6.1e-05 (inactive),0.0046 (inactive),inactive,10.9% (inactive)
CCC1(C)Cc2c(sc3c2c(=O)n(C)c2nnc(SCc4ccc5c(c4)OCO5)n32)CO1 (stereo not drawn),497,-11% (inactive),34% (inactive),98.6%,1.16,0.737,-1.44,22.3% (inactive),-0.418 (inactive),9.4e-07 (inactive),0.00552 (inactive),inactive,46.1% (inactive)
COc1ccc(/C(O)=C2\C(=O)C(=O)N(CCN(C)C)C2c2cccc(OC)c2OC)cc1 (stereo not drawn),614,-5.4% (inactive),-56.5% (inactive),192%,0.97,0.147,-0.253,9.61% (inactive),-0.338 (inactive),-2.9e-05 (inactive),0.00479 (inactive),inactive,-2.59% (inactive)
O=C1CC(c2ccco2)CC(O)=C1C=Nc1cc(Cl)ccc1O (stereo not drawn),416,-17% (inactive),-77.9% (inactive),152%,-1.18,-0.564,1.32,1.04% (inactive),-0.386 (inactive),-5.2e-05 (inactive),0.00522 (inactive),inactive,17.7% (inactive)
CC(C)C1Cc2c(sc3c2c(=O)n(Cc2ccccc2)c2nncn32)CO1 (stereo not drawn),557,-4.6% (inactive),-2.8% (inactive),115%,1.56,0.421,-0.614,9.61% (inactive),-0.481 (inactive),-0.000346 (inactive),0.00509 (inactive),inactive,8.24% (inactive)
Cc1ccc(C2C(C(=O)c3cc4ccccc4o3)=C(O)C(=O)N2CCN(C)C)o1 (stereo not drawn),352,-3% (inactive),23.2% (inactive),101%,-1.49,2.05,-0.073,-6.48% (inactive),-0.443 (inactive),-2.4e-05 (inactive),0.00982 (inactive),inactive,-11.1% (inactive)
Cc1cccc(OCC(=O)N2CCC(N3CCOCC3)CC2)c1,356,-12.6% (inactive),-156% (inactive),149%,2.22,-1.72,0.299,17% (inactive),-0.406 (inactive),-4.5e-05 (inactive),0.00455 (inactive),inactive,11.3% (inactive)
CCOC(=O)c1sc(-n2[nH]c(C)cc2=O)nc1C,452,-2.2% (inactive),-23% (inactive),170%,1.1,-0.753,0.507,-10.1% (inactive),-0.398 (inactive),-7e-05 (inactive),0.00502 (inactive),inactive,-4.12% (inactive)
COc1cccc(-c2nnc3sc(-c4ccco4)nn23)c1,467,-4% (inactive),3.6% (inactive),105%,1.05,-0.932,-0.641,8.31% (inactive),-0.463 (inactive),1.3e-05 (inactive),0.00496 (inactive),active; weak signal in gallbladder and intestine,38.1% (inactive)
COc1cc(C)nc(Oc2ccc(=O)n(C)n2)n1,616,-10.3% (inactive),13.1% (inactive),188%,0.099,-0.292,0.697,-8.95% (inactive),-0.38 (inactive),-2.2e-05 (inactive),0.00541 (inactive),inactive,3.29% (inactive)
O=C(O)c1cnn2c(C(F)(F)F)cc(-c3ccco3)nc12,416,1.3% (inactive),-45.3% (inactive),96.3%,1.16,-0.0109,-0.464,9.39% (inactive),-0.48 (inactive),-7.9e-05 (inactive),0.005 (inactive),inactive,17.4% (inactive)
CCOc1cccc(-c2nnc3sc(C4CCCCC4)nn23)c1,683,1.1% (inactive),16.2% (inactive),160%,1.83,-1.11,-1.63,15.5% (inactive),-0.446 (inactive),-0.000139 (inactive),0.00527 (inactive),inactive; toxic,36.1% (inactive)
O=C(CN1C(=O)c2ccccc2C1=O)NCc1ccncc1,357,-6.8% (inactive),-60.9% (inactive),167%,0.341,-1.51,1.76,-10.6% (inactive),-0.432 (inactive),-0.000133 (inactive),0.00529 (inactive),inactive,31% (inactive)
Cc1cc(C)c(NC(=O)OCCN2CCOCC2)c(C)c1,581,-17.3% (inactive),-82.2% (inactive),168%,-0.0769,-0.6,1.06,3.56% (inactive),-0.468 (inactive),-7.1e-05 (inactive),0.00577 (inactive),inactive,19.8% (inactive)
Cc1nc2c(c(=O)n1CC1CCCO1)c1nc3ccccc3nc1n2CCC(C)C (stereo not drawn),327,-4.1% (inactive),-30.1% (inactive),177%,1.21,-0.55,1.04,-0.584% (inactive),-0.381 (inactive),-0.000104 (inactive),0.00821 (inactive),inactive,24.8% (inactive)
COCCNc1nc2c(c(=O)n(Cc3ccc(OC)cc3)c(=O)n2C)n1C,357,-17.8% (inactive),-26.3% (inactive),128%,0.697,0.778,-0.00517,4.37% (inactive),-0.32 (inactive),7.3e-06 (inactive),0.00535 (inactive),inactive,15.2% (inactive)
COc1ccc(CCCNC(=O)CC#N)cc1OC,652,-3.9% (inactive),-14.5% (inactive),185%,-0.133,0.521,-0.241,17% (inactive),-0.512 (inactive),-4.5e-05 (inactive),0.00537 (inactive),inactive,10.9% (inactive)
CC1CN(C2CCN(C(=O)COc3ccccc3)CC2)CC(C)O1 (stereo not drawn),357,-12.6% (inactive),-160% (inactive),111%,-0.694,1.72,-2.62,1.75% (inactive),-0.455 (inactive),-1.3e-05 (inactive),0.00556 (inactive),inactive,-3.28% (inactive)
